By inhibition in vivo is commonly meant the relative decrease from the control value, in per cent. Read a low inhibition in vivo as a response near the control. As a reminder, the IC50 is the concentration that inhibits the measured activity by half.

Active and inactive are the calls of the source. No cut-off for these calls is given here.

For test [1], the target named is T1, Polyunsaturated fatty acid 5-lipoxygenase (Homo sapiens) (UniProt P09917).
T1 sequence (whole entry): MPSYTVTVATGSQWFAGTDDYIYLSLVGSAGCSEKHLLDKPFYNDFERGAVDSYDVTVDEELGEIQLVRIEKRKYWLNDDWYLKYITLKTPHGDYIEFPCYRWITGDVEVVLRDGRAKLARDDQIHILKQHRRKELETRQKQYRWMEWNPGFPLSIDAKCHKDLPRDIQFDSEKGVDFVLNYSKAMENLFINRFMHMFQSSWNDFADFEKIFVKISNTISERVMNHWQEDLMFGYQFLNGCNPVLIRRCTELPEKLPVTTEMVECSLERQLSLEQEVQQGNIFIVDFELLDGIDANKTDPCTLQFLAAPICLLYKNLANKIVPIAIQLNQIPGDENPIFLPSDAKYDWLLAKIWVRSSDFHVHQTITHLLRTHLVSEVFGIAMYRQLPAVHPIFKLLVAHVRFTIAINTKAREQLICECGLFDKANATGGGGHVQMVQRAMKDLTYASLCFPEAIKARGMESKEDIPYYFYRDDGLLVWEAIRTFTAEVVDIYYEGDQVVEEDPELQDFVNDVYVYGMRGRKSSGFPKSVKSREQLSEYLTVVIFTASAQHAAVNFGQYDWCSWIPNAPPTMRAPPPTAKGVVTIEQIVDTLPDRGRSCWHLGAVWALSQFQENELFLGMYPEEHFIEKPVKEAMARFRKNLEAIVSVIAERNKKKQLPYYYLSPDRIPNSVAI
Briefly: Inhibition of 5-lipoxygenase activity at 1000 uM by ferric-xylenol orange peroxide assay relative to control. The essentials: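 Modified ferric-xylenol orange peroxide assay. 5-Lipoxygenase with test substance and linoleic acid (80 mM) in 50 mM phosphate pH 6.3 was incubated 5 min. Ferric-xylenol orange reagent in perchloric acid was then added and A585 read 2 min later. Percent inhibition is relative to the control. Triplicates averaged.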

For test [2], the system named is Rattus norvegicus. Kind of test: Antiinflammatory activity against carrageenan-induced paw edema in Wistar rat at 200 mg/kg, po administered 1 hr before inflammation induction measured after 3 hrs of carrageenan challenge relative to control. The format is functional. The essentials:
(§1)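 Wistar rats of either sex, 180-220 g, groups of six. Test material suspended in 1% Tween-80 and given orally 1 h before 0.1 mL of 1% w/v carrageenan in saline was injected subplantar into the left hind paw. Vehicle controls received 1% Tween-80 at 10 mL/kg. Paw volume was read by plethysmometer at 0 and 3 h. Percent inhibition compares mean edema volume with the control group.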
For orientation: Carrageenan injected into the paw causes an acute inflammation.

The test system of test [3] is Rattus norvegicus. Briefly: Antiinflammatory activity against carrageenan-induced paw edema in Wistar rat at 25 mg/kg, po administered 1 hr before inflammation induction measured after 3 hrs of carrageenan challenge relative to control. The test is classed as functional. Put shortly:
as §1

A short description of test [4]: Antioxidant activity assessed as superoxide radical scavenging activity by NBT method. The format is functional. Put shortly: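 Riboflavin-photogenerated superoxide was detected by NBT reduction (McCord–Fridovich). The mixture held EDTA 6.0 µM, NaCN 3 µg, riboflavin 2 µM, NBT 50 µM and test substance in methanol, in 58 mM phosphate pH 7.8, 3 mL final. A560 was read before and after illumination. IC50 was taken from the plot of concentration in µM against % inhibition.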

The test system of test [5] is Radical scavenging activity. Kind of test: Antioxidant activity assessed as DPPH free radical scavenging activity. The format is functional. The essentials: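 DPPH was used as a […] methanolic solution and mixed with a range of test concentrations. Mixtures stood in the dark for 50 min, then absorbance at 517 nm was read against a blank. Run in triplicate and averaged.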
(In general: DPPH is a stable violet radical that fades when it is reduced.)

With `COc1cc(/C=C/C(=O)OC[C@H]2O[C@@H](O[C@@H]3OC=C(C(=O)O)[C@H]4CC[C@](C)(O)[C@@H]34)[C@H](OC(=O)c3ccc(O)cc3)[C@@H](O)[C@@H]2O)ccc1O`, the outcome in test [1] was inactive. The molecule further returned an inhibition in vivo at 200 mg/kg in test [2] of 20%.
Consider `C[C@H]1[C@H]2[C@H](O[C@@H]3O[C@H](CO)[C@@H](O)[C@H](O)[C@H]3OC(=O)c3ccc(O)cc3)OC=C(C(=O)O)[C@H]2C[C@@H]1O`, for which, in test [1], the result was inactive.
As for `O=C([O-])Cc1ccccc1Nc1c(Cl)cccc1Cl.[Na+]` [DICLOFENAC SODIUM], the Activity in test [3] is on record as 62%.
Take `O=C(OCC1=C[C@@H](O)[C@@H]2C=CO[C@@H](O[C@@H]3O[C@H](CO)[C@@H](O)[C@H](O)[C@H]3O)[C@H]12)c1ccc(O)cc1`: in test [1], the outcome was inactive.
For the molecule `C=C1[C@H]2[C@H](O[C@@H]3O[C@H](COC(=O)/C=C/c4ccc(O)c(O)c4)[C@@H](O)[C@H](O)[C@H]3OC(=O)c3ccc(O)cc3)OC=C(C(=O)O)[C@H]2C[C@@H]1O`, in test [1], the result was inactive. Moreover, the values for the IC50 in test [4] and in test [5] were 32 µM and 10.9 µM, respectively.
Take `Cc1cc(C(C)(C)C)c(O)c(C(C)(C)C)c1` [BUTYLATED HYDROXYTOLUENE]: the concentration for half-maximal inhibition (IC50) in test [4] amounted to 381 µM; in test [5], 19 µM.
Consider `C[C@H]1[C@H]2[C@H](O[C@@H]3O[C@H](COC(=O)/C=C/c4ccc(O)c(O)c4)[C@@H](O)[C@H](O)[C@H]3OC(=O)c3ccc(O)cc3)OC=C(C(=O)O)[C@H]2C[C@@H]1O`, for which, in test [1], the result was inactive. Moreover, the figures for the IC50 in test [4] and in test [5] were 31.9 µM and 11.4 µM, respectively.
The corresponding values for `C[C@]1(O)CC[C@@H]2C(C(=O)O)=CO[C@@H](O[C@@H]3O[C@H](COC(=O)/C=C/c4ccc(O)c(O)c4)[C@@H](O)[C@H](O)[C@H]3OC(=O)c3ccc(O)cc3)[C@@H]21` are “inactive”, 24.3 µM and 15.2 µM.
For `C=C1[C@H]2[C@H](O[C@@H]3O[C@H](CO)[C@@H](O)[C@H](O)[C@H]3OC(=O)c3ccc(O)cc3)OC=C(C(=O)O)[C@H]2C[C@@H]1O`, in test [1], the outcome was inactive.
Take `COc1ccc(O)c(C(C)(C)C)c1.COc1ccc(O)cc1C(C)(C)C` [BUTYLATED HYDROXYANISOLE]: the IC50 in test [4] is 966 µM; in test [5], 18 µM.
As to `C[C@]1(O)CC[C@@H]2C(C(=O)O)=CO[C@@H](O[C@@H]3O[C@H](CO)[C@@H](O)[C@H](O)[C@H]3OC(=O)c3ccc(O)cc3)[C@@H]21`, the outcome in test [1] was inactive.
